Measured values from ChEMBL document CHEMBL1141529, “Design and synthesis of 3-arylpyrrolidine-2-carboxamide derivatives as melanocortin-4 receptor ligands” (Bioorg Med Chem Lett, 2008).
pEC50, pIC50, pKi: −log10 of the molar value.

Legend:
Melanocortin receptor 4 [1] = target: T1, Melanocortin receptor 4 (Homo sapiens, UniProt P32245); assay: Displacement of [125]NDPMSH from human MC4 receptor expressed in HEK293 cells; format: cell-based
Melanocortin receptor 4 [2] = target: T1, Melanocortin receptor 4; assay: Antagonist activity at MC4 receptor assessed as inhibition of alpha-MSH-stimulated cAMP production; format: functional
[3] = Cmax in rat at 10 mg/kg, po; format: ADME, organism-based; set-up: dose 10 mg/kg, route oral; settings: in vivo
In short: (§1)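 Rats dosed orally at 10 mg/kg. Cmax and AUC are plasma values. Absolute bioavailability is referenced to a separate intravenous 5 mg/kg dose.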

Rattus norvegicus = assay: AUC in rat at 10 mg/kg, po; format: ADME, organism-based, Plasma; set-up: dose 10 mg/kg, route oral; settings: in vivo; in short: as §1
[4] = Absolute bioavailability in rat at 10 mg/kg, po; format: ADME, organism-based; settings: in vivo; in short: as §1
[5] = Half life in rat at 5 mg/kg, iv; format: ADME, organism-based; set-up: dose 5 mg/kg, route intravenous; settings: in vivo
In short: (§2)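 Single intravenous injection at 5 mg/kg in rats. Clearance, volume of distribution and half-life are derived from plasma concentrations.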

[6] = Volume of distribution in rat at 5 mg/kg, iv; format: ADME, organism-based; set-up: dose 5 mg/kg, route intravenous; settings: in vivo; in short: as §2
[7] = Plasma clearance in rat at 5 mg/kg, iv; format: ADME, organism-based; set-up: dose 5 mg/kg, route intravenous; in short: as §2
Melanocortin receptor 4 [8] = target: T1, Melanocortin receptor 4; assay: Agonist activity at MC4 receptor by cAMP assay; format: functional

T1 sequence (P32245 whole entry): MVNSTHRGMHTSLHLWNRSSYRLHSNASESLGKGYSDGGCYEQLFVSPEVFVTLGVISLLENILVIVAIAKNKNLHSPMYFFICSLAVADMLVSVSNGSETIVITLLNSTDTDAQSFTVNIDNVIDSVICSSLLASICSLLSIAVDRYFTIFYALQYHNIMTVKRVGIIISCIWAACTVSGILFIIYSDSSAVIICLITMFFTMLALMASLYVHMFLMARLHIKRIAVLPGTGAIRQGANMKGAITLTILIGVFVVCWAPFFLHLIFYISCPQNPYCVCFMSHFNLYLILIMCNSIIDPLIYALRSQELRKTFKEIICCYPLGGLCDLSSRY

| Compound | pKi (Melanocortin receptor 4 [1]) | also measured |
| --- | --- | --- |
| CC(C)C[C@H](N)c1cc(Cl)ccc1N1CCN(C(=O)C2NCCC2c2ccc(Cl)cc2)CC1 (some centres undefined) | 7.02 |  |
| Cc1ccc(N2CCN(C(=O)[C@@H]3[C@@H](c4ccc(Cl)cc4)CCN3C(=O)OC(C)C)CC2)c([C@@H](N)C(C)C)c1 | 7.17 |  |
| CC(C)C[C@H](N)c1cc(Cl)ccc1N1CCN(C(=O)[C@@H]2NCC[C@@H]2c2ccc(Cl)cc2Cl)CC1 |  | pIC50 (Melanocortin receptor 4 [2]): 5.82 |
| Cc1ccc(N2CCN(C(=O)[C@@H]3[C@@H](c4ccc(Cl)cc4)CCN3C(=O)C3CCC3)CC2)c([C@@H](N)C(C)C)c1 | 7.26 |  |
| CCOC(=O)N1CC[C@@H](c2ccc(Cl)cc2)[C@H]1C(=O)N1CCN(c2ccc(C)cc2[C@@H](N)C(C)C)CC1 | 6.89 |  |
| CCOC(=O)N1CC[C@H](c2ccc(Cl)cc2)[C@@H]1C(=O)N1CCN(c2ccccc2[C@@H](N)C(C)C)CC1 | 7.03 |  |
| CC(C)C[C@H](N)c1cc(C(F)(F)F)ccc1N1CCN(C(=O)C2NCCC2c2ccc(Cl)cc2)CC1 (some centres undefined) | 7.01 |  |
| CC(C)C[C@H](N)c1cc(C(F)(F)F)ccc1N1CCN(C(=O)C2NC(=O)CC2c2ccc(Cl)cc2)CC1 (some centres undefined) | 6.47 |  |
| CC(C)[C@H](N)c1cccc(F)c1N1CCN(C(=O)C2NCCC2c2ccc(Cl)cc2Cl)CC1 (some centres undefined) | 6.25 |  |
| CCOC(=O)N1CC[C@H](c2ccc(Cl)cc2)[C@@H]1C(=O)N1CCN(c2ccc(C)cc2[C@@H](N)C(C)C)CC1 (stereo in doubt; form 2) | 7.96 |  |
| CC(C)C[C@H](N)c1cc(Cl)ccc1N1CCN(C(=O)C2NCCC2c2ccc(Cl)cc2Cl)CC1 (some centres undefined) | 6.72 |  |
| CC(C)C[C@H](N)c1cc(C(F)(F)F)ccc1N1CCN(C(=O)C2(Cc3ccc(Cl)cc3)COC(=O)N2)CC1 (some centres undefined) | 6.26 |  |
| Cc1ccc(N2CCN(C(=O)[C@H]3[C@@H](c4ccc(Cl)cc4)CCN3S(C)(=O)=O)CC2)c([C@@H](N)C(C)C)c1 | 7.40 |  |
| Cc1ccc(N2CCN(C(=O)[C@@H]3NCC[C@@H]3c3ccc(Cl)cc3)CC2)c([C@@H](N)C(C)C)c1 | 7.28 | pIC50 (Melanocortin receptor 4 [2]): 6.51 |
| CCOC(=O)N1CC[C@H](c2ccc(Cl)cc2)[C@@H]1C(=O)N1CCN(c2ccc(Cl)cc2[C@@H](N)C(C)C)CC1 | 7.74 |  |
| CCCC(=O)N1CC[C@H](c2ccc(Cl)cc2)[C@H]1C(=O)N1CCN(c2ccc(C)cc2[C@@H](N)C(C)C)CC1 | 7.28 |  |
| Cc1ccc(N2CCN(C(=O)[C@@H]3[C@@H](c4ccc(Cl)cc4)CCN3C(=O)[C@H]3Cc4ccccc4CN3)CC2)c([C@@H](N)C(C)C)c1 | 7.04 | pEC50 (Melanocortin receptor 4 [8]): 4.82; Emax (Melanocortin receptor 4 [8]): 21% |
| CCOC(=O)N1CC[C@H](c2ccc(Cl)cc2)[C@@H]1C(=O)N1CCN(c2ccc(F)cc2[C@@H](N)C(C)C)CC1 | 7.13 |  |
| Cc1ccc(N2CCN(C(=O)[C@H]3[C@@H](c4ccc(Cl)cc4)CCN3C(C)C)CC2)c([C@@H](N)C(C)C)c1 | 6.96 |  |
| Cc1ccc(N2CCN(C(=O)[C@H]3[C@@H](c4ccc(Cl)cc4)CCN3C(=O)C(C)(C)C)CC2)c([C@@H](N)C(C)C)c1 | 8.14 |  |
| CCOC(=O)N1CC[C@H](c2ccc(Cl)cc2)[C@H]1C(=O)N1CCN(c2ccc(C)cc2[C@@H](N)C(C)C)CC1 | 7.38 |  |
| Cc1ccc(N2CCN(C(=O)[C@H]3[C@@H](c4ccc(Cl)cc4)CCN3C(=O)[C@H]3Cc4ccccc4CN3)CC2)c([C@@H](N)C(C)C)c1 | 8.96 | pEC50 (Melanocortin receptor 4 [8]): 5.46; Emax (Melanocortin receptor 4 [8]): 44% |
| Cc1ccc(N2CCN(C(=O)[C@H]3[C@@H](c4ccc(Cl)cc4)CCN3C)CC2)c([C@@H](N)C(C)C)c1 | 6.80 |  |
| CC(C)[C@H](N)c1cccc(F)c1N1CCN(C(=O)C2NCCC2c2ccc(Cl)cc2)CC1 (some centres undefined) | 6.96 |  |
| Cc1ccc(N2CCN(C(=O)[C@@H]3[C@@H](c4ccc(Cl)cc4)CCN3C(=O)C(C)(C)C)CC2)c([C@@H](N)C(C)C)c1 | 7.10 |  |
| CCOC(=O)N1CC[C@H](c2ccc(Cl)cc2)[C@@H]1C(=O)N1CCN(c2ccc(C)cc2[C@@H](N)C(C)C)CC1 (stereo in doubt; form 1) | 7.80 | pIC50 (Melanocortin receptor 4 [2]): 6.19 |
| CC(C)[C@H](N)c1cccc(F)c1N1CCN(C(=O)[C@@H]2NCC[C@@H]2c2ccc(Cl)cc2)CC1 |  | pIC50 (Melanocortin receptor 4 [2]): 6.02 |
| CC(C)C[C@H](N)c1cc(C(F)(F)F)ccc1N1CCN(C(=O)[C@@H]2NCC[C@@H]2c2ccc(Cl)cc2)CC1 |  | pIC50 (Melanocortin receptor 4 [2]): 5.62 |
| Cc1ccc(N2CCN(C(=O)C3NCCC3c3ccc(Cl)cc3)CC2)c([C@@H](N)C(C)C)c1 (some centres undefined) | 7.25 |  |

More lines, main results first:

| pKi (Melanocortin receptor 4 [1]) | Compound | also measured |
| --- | --- | --- |
| 7.23 | COC(=O)N1CC[C@H](c2ccc(Cl)cc2)[C@H]1C(=O)N1CCN(c2ccc(C)cc2[C@@H](N)C(C)C)CC1 |  |
| 7.62 | CC(=O)N1CC[C@H](c2ccc(Cl)cc2)[C@@H]1C(=O)N1CCN(c2ccc(C)cc2[C@@H](N)C(C)C)CC1 (stereo in doubt; form 1) |  |
| 8.19 | Cc1ccc(N2CCN(C(=O)[C@H]3[C@@H](c4ccc(Cl)cc4)CCN3C(=O)N(C)C)CC2)c([C@@H](N)C(C)C)c1 (stereo in doubt; form 2) | Cmax [3]: 35 ng/mL; pIC50 (Melanocortin receptor 4 [2]): 7.03; AUC (Rattus norvegicus): 533 ng·h/mL; bioavailability [4]: 7.2%; half-life [5]: 4.3 h; Vd [6]: 17.2 L/kg; clearance [7]: 20 mL/min/kg |
| 7.92 | Cc1ccc(N2CCN(C(=O)[C@H]3[C@@H](c4ccc(Cl)cc4)CCN3C(=O)OC(C)C)CC2)c([C@@H](N)C(C)C)c1 |  |
| 7.21 | CCC(=O)N1CC[C@H](c2ccc(Cl)cc2)[C@H]1C(=O)N1CCN(c2ccc(C)cc2[C@@H](N)C(C)C)CC1 |  |
| 7.28 | COC(=O)N1CC[C@@H](c2ccc(Cl)cc2)[C@H]1C(=O)N1CCN(c2ccc(C)cc2[C@@H](N)C(C)C)CC1 |  |
| 6.48 | CC(=O)N1CC[C@H](c2ccc(F)cc2)[C@@H]1C(=O)N1CCN(c2ccc(C)cc2[C@@H](N)C(C)C)CC1 |  |
| 7.01 | CC(=O)N1CC[C@H](c2ccc(C)cc2)[C@@H]1C(=O)N1CCN(c2ccc(C)cc2[C@@H](N)C(C)C)CC1 |  |
| 8.13 | Cc1ccc(N2CCN(C(=O)[C@H]3[C@@H](c4ccc(Cl)cc4)CCN3C(=O)N(C)C)CC2)c([C@@H](N)C(C)C)c1 (stereo in doubt; form 1) | pIC50 (Melanocortin receptor 4 [2]): 6.72 |
| 7.77 | COC(=O)N1CC[C@H](c2ccc(Cl)cc2)[C@@H]1C(=O)N1CCN(c2ccc(C)cc2[C@@H](N)C(C)C)CC1 (stereo in doubt; form 1) | pIC50 (Melanocortin receptor 4 [2]): 6.14 |
| 5.74 | CC(=O)N1CC[C@H](c2ccccc2)[C@@H]1C(=O)N1CCN(c2ccc(C)cc2[C@@H](N)C(C)C)CC1 |  |
| 7.74 | COC(=O)N1CC[C@H](c2ccc(Cl)cc2)[C@@H]1C(=O)N1CCN(c2ccc(C)cc2[C@@H](N)C(C)C)CC1 (stereo in doubt; form 2) |  |
| 6.74 | CC(=O)N1CC[C@@H](c2ccc(Cl)cc2)[C@@H]1C(=O)N1CCN(c2ccc(C)cc2[C@@H](N)C(C)C)CC1 |  |
| 7.11 | CC(=O)N1CC[C@H](c2ccc(Cl)cc2)[C@H]1C(=O)N1CCN(c2ccc(C)cc2[C@@H](N)C(C)C)CC1 |  |
| 6.72 | Cc1ccc(N2CCN(C(=O)[C@@H]3[C@H](c4ccc(Cl)cc4)CCN3C(=O)N(C)C)CC2)c([C@@H](N)C(C)C)c1 |  |
| 7.35 | COc1ccc([C@H]2CCN(C(C)=O)[C@H]2C(=O)N2CCN(c3ccc(C)cc3[C@@H](N)C(C)C)CC2)cc1 |  |
| 7.96 | CC(=O)N1CC[C@H](c2ccc(Cl)cc2)[C@@H]1C(=O)N1CCN(c2ccc(C)cc2[C@@H](N)C(C)C)CC1 (stereo in doubt; form 2) | pIC50 (Melanocortin receptor 4 [2]): 6.28 |
| 7.27 | CC(=O)N1CC[C@H](c2ccc(C(F)(F)F)cc2)[C@@H]1C(=O)N1CCN(c2ccc(C)cc2[C@@H](N)C(C)C)CC1 |  |
| 6.92 | CC(=O)N1CC[C@@H](c2ccc(Cl)cc2)[C@H]1C(=O)N1CCN(c2ccc(C)cc2[C@@H](N)C(C)C)CC1 |  |
